Laboratory results reported in ChEMBL document CHEMBL1147958, “Evaluation of the anti-inflammatory and anti-nociceptive activities of novel synthesized melatonin analogues” (2007).

What was measured:
Rattus norvegicus [1] = test: Inhibition of carrageenan-induced paw oedema in Sprague-Dawley rat at 5.13 mg/kg, sc after 2 hrs; assay type: functional; conditions: read-out: Inhibition, route subcutaneous
Summary of the method: (§1)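 Rats (n = 6/group) got the test agent s.c. (0.5 mL) as a 30 min pretreatment. Oedema was induced by sub-plantar 1% lambda-carrageenan in saline into the right hind paw, with saline in the contralateral paw. Paw volume was measured by plethysmometer before injection and at 1, 2, 3 and 4 h, and expressed as % change from pre-drug values.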

Rattus norvegicus [2] = test: Antinociceptive activity in Sprague-Dawley rat at 5.13 mg/kg, sc assessed as increase in latency time after 2 hrs by hot plate method; assay type: functional; conditions: route subcutaneous
Summary of the method: (§2)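 Rats (n = 6/group) were dosed s.c. 30 min before testing on a hot-plate held at 52 °C, 30 s cut-off. Reaction latency was read at 1 and 2 h and expressed as % increase over each group's pre-drug basal latency, with indomethacin as the reference control. Groups were compared by ANOVA and Duncan's test.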

Rattus norvegicus [3] = test: Antinociceptive activity in Sprague-Dawley rat assessed as inhibition of number of indomethacin-induced gastric lesions at 5.13 mg/kg, sc; assay type: functional; conditions: Stomach, route subcutaneous
Summary of the method: (§3)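 Sprague-Dawley rats (120–130 g, food and water ad libitum) got indomethacin 20 mg/kg s.c. to induce gastric mucosal damage, with the test agent given s.c. at the time of indomethacin injection. Rats were killed 24 h later. Stomachs were opened along the greater curvature, rinsed with saline, and lesions counted and severity-scored on a previously described scale. Results are % decrease versus the indomethacin control.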

Mus musculus [4] = test: Antinociceptive activity in Swiss Albino mouse assessed as inhibition of acetic acid-induced writhes per 30 min at 5.13 mg/kg, sc; conditions: 0.5 h, read-out: Inhibition
Rattus norvegicus [5] = test: Inhibition of carrageenan-induced paw oedema in Sprague-Dawley rat at 5.13 mg/kg, sc after 4 hrs; assay type: functional; conditions: read-out: Inhibition, route subcutaneous; summary of the method: as §1
Rattus norvegicus [6] = test: Inhibition of carrageenan-induced paw oedema in Sprague-Dawley rat at 5.13 mg/kg, sc after 1 hr; assay type: functional; conditions: read-out: Inhibition, route subcutaneous; summary of the method: as §1
Rattus norvegicus [7] = test: […] in Sprague-Dawley rat assessed as inhibition of indomethacin-induced gastric lesions severity at 5.13 mg/kg, sc; assay type: functional; conditions: Stomach, route subcutaneous; summary of the method: as §3
Rattus norvegicus [8] = test: Antinociceptive activity in Sprague-Dawley rat at 5.13 mg/kg, sc assessed as increase in latency time after 1 hr by hot plate method; assay type: functional; conditions: route subcutaneous; summary of the method: as §2
Rattus norvegicus [9] = test: Inhibition of carrageenan-induced paw oedema in Sprague-Dawley rat at 5.13 mg/kg, sc after 3 hrs; assay type: functional; conditions: read-out: Inhibition, route subcutaneous; summary of the method: as §1
Rattus norvegicus [10] = test: Antinociceptive activity in sc dosed Sprague-Dawley rat assessed as increase in latency time after 2 hrs by hot plate method; assay type: functional; summary of the method: as §2
Rattus norvegicus [11] = test: Antinociceptive activity in sc dosed Sprague-Dawley rat assessed as increase in latency time after 1 hr by hot plate method; assay type: functional; summary of the method: as §2
Rattus norvegicus [12] = test: Antinociceptive activity in Sprague-Dawley rat at 4 mg/kg, sc assessed as increase in latency time after 1 hr by hot plate method; assay type: functional; conditions: route subcutaneous; summary of the method: as §2
Rattus norvegicus [13] = test: […] in Sprague-Dawley rat assessed as inhibition of number of indomethacin-induced gastric lesions at 4 mg/kg, sc; assay type: functional; conditions: Stomach, route subcutaneous; summary of the method: as §3
Mus musculus [14] = test: Antinociceptive activity in Swiss Albino mouse assessed as inhibition of acetic acid-induced writhes per 30 min at 4 mg/kg, sc; conditions: 0.5 h, read-out: Inhibition
Rattus norvegicus [15] = test: Inhibition of carrageenan-induced paw oedema in Sprague-Dawley rat at 4 mg/kg, sc after 1 hr; assay type: functional; conditions: read-out: Inhibition, route subcutaneous; summary of the method: as §1
Rattus norvegicus [16] = test: Antinociceptive activity in Sprague-Dawley rat at 4 mg/kg, sc assessed as increase in latency time after 2 hrs by hot plate method; assay type: functional; conditions: route subcutaneous; summary of the method: as §2
Rattus norvegicus [17] = test: […] in Sprague-Dawley rat assessed as inhibition of indomethacin-induced gastric lesions severity at 4 mg/kg, sc; assay type: functional; conditions: Stomach, route subcutaneous; summary of the method: as §3
Rattus norvegicus [18] = test: Inhibition of carrageenan-induced paw oedema in Sprague-Dawley rat at 4 mg/kg, sc after 4 hrs; assay type: functional; conditions: read-out: Inhibition, route subcutaneous; summary of the method: as §1
Rattus norvegicus [19] = test: Inhibition of carrageenan-induced paw oedema in Sprague-Dawley rat at 4 mg/kg, sc after 2 hrs; assay type: functional; conditions: read-out: Inhibition, route subcutaneous; summary of the method: as §1
Rattus norvegicus [20] = test: Inhibition of carrageenan-induced paw oedema in Sprague-Dawley rat at 4 mg/kg, sc after 3 hrs; assay type: functional; conditions: read-out: Inhibition, route subcutaneous; summary of the method: as §1

Which inhibition in vivo at 5.13 mg/kg (Rattus norvegicus [1]) does the source give for `COc1ccc2c(c1)c(CCNC(C)=O)c1n2C(=O)C=C1C` here?
Its inhibition in vivo at 5.13 mg/kg is 59.4%.

What about the Activity (Rattus norvegicus [2]) of the same compound?
The Activity was 144.6%.

And the inhibition in vivo at 5.13 mg/kg (Rattus norvegicus [3])?
The inhibition in vivo at 5.13 mg/kg was 72.6%.

And the inhibition in vivo at 5.13 mg/kg (Mus musculus [4])?
Its inhibition in vivo at 5.13 mg/kg is 68.7%.

And the inhibition in vivo at 5.13 mg/kg (Rattus norvegicus [5])?
The inhibition in vivo at 5.13 mg/kg was 28.8%.

And the inhibition in vivo at 5.13 mg/kg (Rattus norvegicus [6])?
Its inhibition in vivo at 5.13 mg/kg is 67.3%.

And the inhibition in vivo at 5.13 mg/kg (Rattus norvegicus [7])?
Its inhibition in vivo at 5.13 mg/kg is 82.6%.

And the Activity (Rattus norvegicus [8])?
The Activity was 116.6%.

And the inhibition in vivo at 5.13 mg/kg (Rattus norvegicus [9])?
The inhibition in vivo at 5.13 mg/kg was 43%.

With `COc1ccc2c(c1)c(CC(=O)O)c(C)n2C(=O)c1ccc(Cl)cc1` [INDOMETHACIN] as the compound, how does the Activity (Rattus norvegicus [10]) read?
Its Activity is 286.6%.

What about the Activity (Rattus norvegicus [11]) of the same compound?
Its Activity is 176.7%.

How did the Activity (Rattus norvegicus [12]) turn out when `COc1ccc2[nH]cc(CCNC(C)=O)c2c1` [MELATONIN] was run?
Its Activity is 39.7%.

And the inhibition in vivo at 4 mg/kg (Rattus norvegicus [13])?
Its inhibition in vivo at 4 mg/kg is 56.3%.

What about the inhibition in vivo at 4 mg/kg (Mus musculus [14]) of the same compound?
Its inhibition in vivo at 4 mg/kg is 55.6%.

And the inhibition in vivo at 4 mg/kg (Rattus norvegicus [15])?
The inhibition in vivo at 4 mg/kg was 50.8%.

What about the Activity (Rattus norvegicus [16]) of the same compound?
Its Activity is 96%.

And the inhibition in vivo at 4 mg/kg (Rattus norvegicus [17])?
The inhibition in vivo at 4 mg/kg was 69%.

What about the inhibition in vivo at 4 mg/kg (Rattus norvegicus [18]) of the same compound?
The inhibition in vivo at 4 mg/kg was 30%.

And the inhibition in vivo at 4 mg/kg (Rattus norvegicus [19])?
The inhibition in vivo at 4 mg/kg was 50.1%.

And the inhibition in vivo at 4 mg/kg (Rattus norvegicus [20])?
The inhibition in vivo at 4 mg/kg was 44.4%.
